Compound activity as filed in PubChem BioAssay.
An excerpt weighted towards active compounds, which were near 2.9% of everything screened.
CendR NRP1 mod: alters CendR peptide binding to human NRP-1 | O14786 | FAM-RPARPAR peptide binding to NRP-1, fluorescence polarization | inhibition, % at 25 µM | AID 602438 | actives 0.85% (n = 360,000);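 active = inhibition or corrected inhibition above about 18%, plus a signal ratio from 0.5 to 1.5, limit read from the data, passing the limit was not always enough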
Target sequence (O14786 whole entry, looked up): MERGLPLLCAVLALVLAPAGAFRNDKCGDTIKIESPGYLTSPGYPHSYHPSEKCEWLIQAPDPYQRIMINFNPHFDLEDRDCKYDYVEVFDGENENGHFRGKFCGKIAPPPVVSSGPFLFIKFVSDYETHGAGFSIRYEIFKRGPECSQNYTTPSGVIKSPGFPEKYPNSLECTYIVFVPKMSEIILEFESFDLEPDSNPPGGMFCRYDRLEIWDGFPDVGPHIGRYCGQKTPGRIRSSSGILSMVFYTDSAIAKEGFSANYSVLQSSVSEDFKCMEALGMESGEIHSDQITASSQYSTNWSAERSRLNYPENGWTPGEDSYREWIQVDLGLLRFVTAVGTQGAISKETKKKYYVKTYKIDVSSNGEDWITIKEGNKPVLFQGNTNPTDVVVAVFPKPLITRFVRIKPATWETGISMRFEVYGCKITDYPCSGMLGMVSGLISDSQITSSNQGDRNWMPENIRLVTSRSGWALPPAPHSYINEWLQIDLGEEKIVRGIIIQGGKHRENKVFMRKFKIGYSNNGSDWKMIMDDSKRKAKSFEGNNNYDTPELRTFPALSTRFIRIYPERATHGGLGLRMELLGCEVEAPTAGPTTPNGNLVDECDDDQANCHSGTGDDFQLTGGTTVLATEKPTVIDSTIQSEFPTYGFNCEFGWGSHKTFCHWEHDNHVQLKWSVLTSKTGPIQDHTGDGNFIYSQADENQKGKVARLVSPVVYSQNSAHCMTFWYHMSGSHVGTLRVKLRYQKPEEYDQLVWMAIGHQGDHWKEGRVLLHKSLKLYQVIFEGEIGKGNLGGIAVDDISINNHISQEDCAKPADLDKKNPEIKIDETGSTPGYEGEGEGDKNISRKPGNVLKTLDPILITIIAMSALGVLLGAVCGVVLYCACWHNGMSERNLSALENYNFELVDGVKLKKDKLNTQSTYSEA
ADAM17 inh: ADAM17 inhibition, QFRET primary screen | P78536 | recombinant ADAM17, EDANS/DABCYL FRET peptide cleavage | inhibition, % at 6.95 µM | actives 0.83% (n = 370,000) | AID 720648;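 active = inhibition above the mean of compounds lying between control limits plus 3 SD, set per campaign, cut at about 8.5% in these data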;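 also: 0% = DMSO-only wells as the low control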
ADAM10 inh: inhibitors of human ADAM10 | O14672 | recombinant ADAM10, EDANS/DABCYL FRET peptide cleavage, 3 h | inhibition, % at 7 µM | actives 0.62% (n = 370,000);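 active = inhibition above a per-campaign cutoff equal to the mean of compounds falling between control-based bounds plus 3 SD, cut at about 20% in these data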;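 also: 0% = DMSO wells while the 100% control is not disclosed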
Arr AP2 block: human beta-arrestin and AP2 interaction inhibition | AID 504490 | actives 0.31% (n = 340,000) | inhibition, % at 10 µM | FITC-arrestin peptide / GST-AP2 beads, flow cytometry; AP2 beta2 appendage carries R879A mutation;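 active = inhibition above a set limit, near 3 SD of compounds lacking own fluorescence, cut at about 54% in these data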;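 also: plate controls were DMSO wells for no effect and 5 µM unlabelled arrestin peptide for full effect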
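Measured by: flow cytometry, FL1 (488/535 nm); Material: AP2 appendage R879A on GSH beads; Evaluation: percent response; Timing: pre-incubation 12 min, peptide binding 1 h, room temperature; Also added: 50 nM FITC-arrestin peptide; Medium: PBS with 0.05% Tween 20 and 0.1% BSA.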
CaV13 FRET inh: Disruptors of the CACNA1D IQ motif to Ca2+-dependent inactivation inhibitor domain association, primary screening, Förster resonance energy transfer in intact living …; HEK cells, CFP/YFP FRET ICDI-IQ, plate reader, 10 min; percent FRET-ratio fall versus neutral wells; inhibition, % at 12.3 µM; actives 0.098% (n = 340,000); AID 743397;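 active = mean replicate inhibition of at least 30% and at least 1% of replicates passing that level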;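 also: 0% = median of the neutral control wells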
FAS-TE inh: blocks the thioesterase domain of human fatty acid synthase; P49327; recombinant FAS-TE, OMFH fluorogenic substrate, fluorescence endpoint; inhibition, % at 15 µM; actives 0.67% (n = 360,000); AID 602261;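 active = compounds whose normalised, plate-corrected inhibition of enzyme fluorescence in the single-dose primary screen is 50% or more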;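 also: 0% = DMSO with enzyme and 100% = substrate without enzyme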
ADAM10 ctr: ADAM10 inhibition, counter-screen for ADAM17 exosite hits; shares compounds with ADAM17 inh; recombinant ADAM10, EDANS/DABCYL FRET peptide cleavage, 3 h; inhibition, % at 6.95 µM; actives 47% (n = 2,900);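 active = mean inhibition over the triplicate runs exceeds the activity threshold set in the earlier primary screen, cut at about 20% in these data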;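 also: 0% = DMSO wells and 100% = marimastat wells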
ADAM17 confirm: human ADAM17 inhibition, confirmation; actives 65% (n = 2,900); inhibition, % at 6.95 µM; shares compounds with ADAM17 inh; recombinant ADAM17, EDANS/DABCYL QFRET peptide cleavage;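 active = mean inhibition across replicates above the hit cutoff set in the primary screen, cut at about 8.5% in these data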;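 also: 0% = DMSO wells and 100% = marimastat wells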
An asterisk follows results filed as active; . = no result shown.

SMILES	CendR NRP1 mod	ADAM17 inh	ADAM10 inh	Arr AP2 block	CaV13 FRET inh	FAS-TE inh	ADAM10 ctr	ADAM17 confirm
COc1ccccc1C(=O)NCCOc1ccc(C)c(C)c1	-3	-1	-14	28	-5	-8	.	.
COCC(C)n1c(C)cc(C(=O)CSc2nnc(Nc3ccccc3F)s2)c1C (centres undefined)	2	15*	15	-4	.	4	1	2
CC(=O)NNC(=O)CC(=O)Nc1nc(C23CC4CC(CC(C4)C2)C3)cs1	-17	8.9*	4	-1	-3	2	-12	0
NC(=O)c1ccsc1NC(=O)CCS(=O)(=O)c1ccccc1	0	0	-1	3	-7	-4	.	.
CCCCCC[C@@H](CN(CCCC)S(C)(=O)=O)c1ccccc1	.	55*	17	.	.	.	-6	2
COC(=O)c1cc2oc(C)cc2n1CC(=O)N(C)c1ccccc1	-7	-2	1	-1	-8	-4	.	.
CCOC(=O)C1=CC[C@@H](c2ccccc2)C(C#N)(C#N)[C@H]1/C=C/c1ccccc1	.	4	5	.	-11	.	.	.
CCN(CC)CCn1c(NCc2ccco2)nc2ccccc21	7	0	0	-5	-6	-3	.	.
CCOC(=O)[C@@]12CCCC3=C1N(CCC3)C(=O)[C@H]2CC(=O)N1CCOCC1	.	-4	1	.	.	.	.	.
CCCCN(CCCC)S(=O)(=O)c1ccc(NC(=O)c2cccs2)cc1	1	12*	16	5	-7	31	32*	16*
C=CCC[C@@H](Cc1ccc(F)cc1)C(=O)OC[C@H](C)NC(=O)[C@@H](CC=C)CC(=O)N(CCO)Cc1ccccc1	-2	9.8*	19	-5	-4	18	6	7
O=C(Cc1ccc(NC(=O)C2CCN(C(=O)C3CCC3)CC2)cc1)Nc1cccc(C(=O)N2CCCC2)c1	-6	4	-4	-6	-9	-8	.	.
Nc1ccc2nc(CCCCCCCCc3nc4ccc(N)cc4[nH]3)[nH]c2c1	5	13*	11	9	-5	-12	4	3
O=C(CSc1nnc(COc2cccc3ccccc23)o1)N1c2ccccc2CCc2ccccc21	8	8.9*	9	-9	.	27	12	8
O=C(CN(C(=O)OCC1c2ccccc2-c2ccccc21)[C@@H](Cc1ccccc1)C(=O)O)OCc1ccc(C(=O)NCc2ccccc2)cc1	.	2	10	.	.	.	.	.
C[C@@H](c1ccccc1)N1C[C@H](COCc2ccccc2)Oc2cc(N3CC[C@H](N(C)C)C3)ccc2S1(=O)=O	2	-1	-5	.	-11	23	.	.
O=c1cc(-c2ccccc2Cl)oc2c(NS(=O)(=O)c3ccccc3OC(F)(F)F)ccc(O)c12	.	8.9*	15	-3	-10	.	34*	20*
CCOC(=O)C1=CCN(S(=O)(=O)c2ccc(C)cc2)C1c1ccc(CC)cc1 (centres undefined)	-8	8.8*	-10	.	-3	13	20*	16*
COCCOc1ccc(C(F)(F)F)cc1NC(=O)CN1C(=O)NC(C)(c2ccc3c(c2)OCO3)C1=O (centres undefined)	-16	12*	18	7	-6	30	19	12*
Cc1cc(C(F)(F)F)nn1CC(=O)NNC(=S)Nc1ccc(F)cc1	-2	-2	-2	0	-10	-4	.	.
COc1ccc([C@H]2N[C@]3(CCCN(CC4CCCCC4)C3=O)[C@H]3C(=O)N(Cc4ccccc4)C(=O)[C@@H]23)cc1	0	0	6	.	-3	17	.	.
CCN1/C(=C\C=C(C(C)=O)C(C)=O)Sc2ccccc21	-106	10*	12	8	-5	-32	18	9.1*
Cc1occc1C(=O)NNC(=O)COc1ccc(Br)cc1Br	3	8.8*	12	2	-3	-6	-5	2
COc1ccc(C=C2SC(=S)NC2=O)cc1	-68	4	-7	6	-5	9	.	.
CCC(C)Cn1cnc2c(Sc3c([N+](=O)[O-])ncn3C)nc(N)nc21 (centres undefined)	4	0	-1	2	-9	-2	.	.
SMILES	CendR NRP1 mod	ADAM17 inh	ADAM10 inh	Arr AP2 block	CaV13 FRET inh	FAS-TE inh	ADAM10 ctr	ADAM17 confirm
CCOC(=O)[C@]12CCC=C1N(Cc1ccc3c(c1)OCO3)C(=O)[C@H](CC(=O)NCC13CC4CC(CC(C4)C1)C3)C2	16	2	9	.	-9	17	.	.
Cc1ccc(Cn2cc(COC(=O)NCCc3c[nH]c4ccccc34)nn2)cc1	.	-3	2	.	.	.	.	.
CCCCCC(=O)N1C[C@@H](n2cc(-c3ccc(F)cc3)nn2)[C@H](O)C[C@@H]1c1ccc(Cl)cc1	-6	11*	15	.	-7	47	29*	17*
C=CC[C@@H](CC(=O)N(CCO)Cc1ccccc1)C(=O)N[C@H](COC(=O)[C@@H](CC=C)CC(=O)OC(C)(C)C)Cc1ccccc1	3	18*	28*	3	-3	14	39*	18*
O=C(C(=O)N1CCN(c2ccncc2)CC1)c1cccc(Br)c1	18	-2	-9	.	-6	.	.	.
COc1ccc(S[C@@H](CCN2CC[C@H](C)CCC2=O)c2ccccc2)cc1	-3	14*	15	-4	-5	29	16	11*
CCOC(=O)[C@@H]1CSCCS(=O)(=O)N1Cc1ccccc1	.	-2	-2	.	.	.	.	.
Cc1noc(C)c1-c1ccc(C(=O)NCc2cccs2)c2occc12	4	-3	-17	.	-5	3	.	.
CC(C)C(C(=O)NCc1ccco1)N(C(=O)CNS(=O)(=O)c1ccccc1)C1CCCC1 (centres undefined)	2	10*	8	-8	.	0	0	3
CN(C)CCCN(C(=O)c1ccc(S(=O)(=O)N(C)C2CCCCC2)cc1)c1nc2ccc(F)cc2s1	-16	-2	-9	29	-2	18	.	.
CC(=O)Nc1ccc(NC(=O)CN2C(=O)NC3(CCCCCCC3)C2=O)cc1	7	-3	-2	7	-5	-4	.	.
